Assay outcomes from PubChem.
MEKK2wt PB1 HTS – modulators of MEK5 binding to wildtype MEKK2, primary screen, biochemical, multiplex bead flow cytometry, Alexa488-MEK5; AID 1531, 2009; 290,000 compounds, 1.1% hits; binding response (% of control), % at 10 µM; Mitogen-activated protein kinase kinase kinase 2 (Homo sapiens), Q9Y2U5; Alexa488-MEK5 binding to MEKK2 WT; actives lie on both sides; in the data active = binding response below about 67% or above about 130%; inconclusive = no clear call, values can overlap the other calls; inactive = in between
MEKK2 mut-MEK5 – MEK5 binding signal on mutant MEKK2 PB1, primary screen, biochemical, multiplex bead flow cytometry, Alexa488-MEK5 | Alexa488-MEK5 binding to MEKK2 mutant | percent response, % at 10 µM | 290,000 compounds, 0.35% hits | AID 1530, 2009; in the data active = percent response above about 24%, passing the limit was not always enough
MEKK3 PB1 HTS – modulators of MEKK3-MEK5 PB1 binding, primary screen, biochemical, wildtype MEKK3, multiplex bead flow cytometry, Alexa488-MEK5 | Mitogen-activated protein kinase kinase kinase 3 (Homo sapiens), Q99759 | binding response (% of control), % at 10 µM | 290,000 compounds, 1.4% hits | bead-based flow cytometry, Alexa488-MEK5 binding to MEKK3; actives lie on both sides; 0 = blocked by unlabeled MEK5, 100 = vehicle | AID 1529, 2009;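 active = binding response more than 3 SD above or below the average of its plate-row segment, actives on both sides; inconclusive = wells at one plate position flagged as instrument error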;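 note: Alexa488 bead fluorescence after subtracting the streptavidin-only scavenger bead signal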
Target sequence (Q99759 whole entry, looked up): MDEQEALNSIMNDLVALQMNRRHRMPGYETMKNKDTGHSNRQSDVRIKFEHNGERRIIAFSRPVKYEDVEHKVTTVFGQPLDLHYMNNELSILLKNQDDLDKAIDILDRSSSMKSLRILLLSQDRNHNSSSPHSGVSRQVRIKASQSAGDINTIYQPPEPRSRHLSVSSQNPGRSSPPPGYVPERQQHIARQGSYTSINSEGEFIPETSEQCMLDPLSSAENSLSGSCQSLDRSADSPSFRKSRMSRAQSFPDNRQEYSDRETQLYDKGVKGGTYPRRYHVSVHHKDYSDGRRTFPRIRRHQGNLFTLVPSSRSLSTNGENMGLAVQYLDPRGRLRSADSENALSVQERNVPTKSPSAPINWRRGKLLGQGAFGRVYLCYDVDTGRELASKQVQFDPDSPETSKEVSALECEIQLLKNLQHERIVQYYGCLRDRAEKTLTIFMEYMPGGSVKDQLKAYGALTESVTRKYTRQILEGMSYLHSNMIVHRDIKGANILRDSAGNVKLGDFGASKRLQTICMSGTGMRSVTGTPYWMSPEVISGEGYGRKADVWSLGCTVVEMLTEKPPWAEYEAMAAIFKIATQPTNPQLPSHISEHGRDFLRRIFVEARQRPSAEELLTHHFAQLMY
Apaf-1 inh – inhibitors of human Apaf-1 apoptosome, primary screen, biochemical, DEVD-Rh110 fluorescence, uHTS; Apoptotic protease-activating factor 1 (Homo sapiens), O14727; 330,000 compounds, 0.71% hits; inhibition, % at 20 µM; reconstituted apoptosome caspase-3 activity; AID 489030, 2010; active = inhibition of at least 40% at 20 µM;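 note: plate controls were DMSO wells for no effect and DEVD-CHO caspase inhibitor wells for full effect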
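System – cell-free apoptosome with Apaf-1, procaspase-3 and caspase-9 · Buffer or medium – pH 7.5 Hepes buffer with CHAPS, BSA, DTT · Also added – cytochrome c with DEVD-Rh110 · Times – 30 min compound preincubation, 50 min activation, room temperature · Technique – Rh110 fluorescence intensity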
UBC13 inh – UBC13 polyubiquitin chain formation inhibitors, primary screen, biochemical, TR-FRET, uHTS. Ubiquitin-conjugating enzyme E2 N (Homo sapiens), P61088. inhibition, % at 20 µM. 330,000 compounds, 0.47% hits; in the data active = inhibition above about 45%, passing the limit was not always enough; inconclusive = no clear call, values can overlap the other calls
UCH37 DUB inh – inhibitors of human UCH37 deubiquitinase, primary screen, biochemical, Ub-AMC cleavage, fluorescence; Ubiquitin carboxyl-terminal hydrolase isozyme L5 (Homo sapiens), Q9Y5K5; AID 588478, 2011; 330,000 compounds, 0.33% hits; purified proteasome/UCH37; inhibition, % (no concentration beside the values);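 active = mean inhibition over replicate wells above about 20%, limit read from the data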;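 note: 0% = compound-free wells with enzyme and 100% = wells lacking proteasome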
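Material: human UCH37 enzyme supplied as purified proteasome complex. Measure: % inhibition of Ub-AMC cleavage fluorescence. Medium: pH 7.4 Tris-HCl (50 mM) with ovalbumin, ATP-MgCl2, DTT. Times: 30 min preincubation with enzyme, 25 min cleavage at room temperature. Detection: AMC fluorescence intensity at 355/460 nm.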
MEKK2wt confirm – modulators of MEK5 binding to wildtype MEKK2, confirmation, biochemical, single concentration, multiplex bead flow cytometry | shares compounds with MEKK3 PB1 HTS | Alexa488-MEK5 binding to MEKK2 WT; actives lie on both sides | binding response (% of control), % at 10 µM | 5,900 compounds, 2.4% hits; in the data active = binding response below about 16% or above about 210%; inactive = in between
MEKK2mut-MEK5 – mutant MEKK2 PB1-MEK5 binding signal retest – biochemical, single concentration, multiplex bead flow cytometry, confirmation. 5,900 compounds, 2% hits. Alexa488-MEK5 binding to MEKK2 mutant. percent response, % at 10 µM. shares compounds with MEKK3 PB1 HTS; in the data active = percent response mostly above about 71%, no sharp cut-off; inactive = mostly below about 38%;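 note: higher means compound restores mutant binding toward wildtype level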
MEKK3-MEK5 inh – MEKK3 wild-type PB1 binding to MEK5, inhibitors, confirmation, biochemical, bead multiplex flow cytometry, single concentration, wildtype; shares compounds with MEKK3 PB1 HTS; Alexa488-MEK5 binding to MEKK3; hits give low values; binding response (% of control), % at 10 µM; 5,900 compounds, 1.8% hits; AID 1894, 2009;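 active = binding response below 72% of control, or above a set upper limit, though filed actives all read lower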;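 note: 100% = DMSO only wells and 0% = binding blocked by excess unlabeled MEK5; lower values mean stronger disruption of MEK5 binding to MEKK3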
* = called active by the depositor; ? = inconclusive; . = no result shown; [ ] = dose if it differs, or a comment. The list is not random: actives were taken first. Their share in the collection is about 3%.

SMILES	MEKK2wt PB1 HTS	MEKK2 mut-MEK5	MEKK3 PB1 HTS	Apaf-1 inh	UBC13 inh	UCH37 DUB inh	MEKK2wt confirm	MEKK2mut-MEK5	MEKK3-MEK5 inh
CSCCC(NC(=O)C1CC1)c1nc2ccccc2[nH]1 (centres undefined)	97	-2	99	-4	7	6	.	.	.
Cc1ccc(CN2C3CCCC2CC(NC(=O)c2ccc(C)cc2)C3)cc1 (centres undefined)	200*	52*	144*	-7	13	2	116	18	101
O=C1C(=O)N(Cc2ccncc2)C(c2ccccc2F)/C1=C(\O)c1ccc2c(c1)OCCO2 (centres undefined)	101	3	100	6	-18	14	.	.	.
Cc1cccc2c1-c1sc(C(=O)N3CCCCC3)cc1CO2	99	1	97	17	26	-137	.	.	.
N#CCCN1CCN(C(=O)c2c(N)no[n+]2[O-])CC1	112	0	128*	2	3	3	99	-5	102
CCC1(c2ccccc2)NC(=S)N(c2cccc(C)c2C)N1 (centres undefined)	105	1	129*	-6	4	3	101	-10	99
Cc1cc(/C=N/Nc2nc(N3CCOCC3)nc(N3CCOCC3)n2)c(C)n1-c1ccccc1	96	-2	94	9	-7	.	.	.	.
COC(=O)c1[nH]c2cc(C)ccc2c1NC(=O)CN1CCN(c2ccccc2OC)CC1	97	9	100	14	1	0	.	.	.
COc1cc(/C=C2/SC(=S)N(CC(=O)Nc3nc4ccccc4s3)C2=O)cc(OC)c1OC	71*[inhibitor]	-16	89	-7	-27	7	80	-9	99
CCN1CCN(c2cc(N3CCc4ccccc4C3)c(F)cc2[N+](=O)[O-])CC1	151*	39	100	19	15	6	153	22	110
COc1ccccc1CNC(=O)CSc1nnc2c(Cl)cc(C(F)(F)F)cn12	109	1	137*	10	-8	-2	109	5	109
COc1ccc(C(=O)c2coc(-c3ccccc3C(=O)O)c2C(=O)O)cc1	106	1	104	-11	8	1	.	.	.
COC(=O)c1ccc(CSc2n[nH]c(=S)s2)o1	105	5	107	-1	-4	0	.	.	.
O=C(C[n+]1ccccc1)N/N=C/c1cccc(Cl)c1Cl	66*[inhibitor]	-2	88	-6	-6	.	109	4	104
O=C(Nc1cccc(S(=O)(=O)N2CCCC2)c1)c1ccc2c(c1)OCO2	107	10	108	6	-6	-1	.	.	.
CN1CCN(CCCNCc2cn(CCC#N)c3ccccc23)CC1	168*	25*	106	5	40	0	151	29	107
CCOC(=O)CC1(C)OCC(C[N+]2(C)CCCCC2)O1 (centres undefined)	87	-8	98	-5	4	4	.	.	.
COc1ccc(CC(=O)N2CCCC(CNC(=O)c3ccccc3Cl)C2)cc1 (centres undefined)	54	-35	47*[inhibitor]	-11	2	2	106	9	107
CCCn1c(C)cc(-c2csc(N)n2)c1C	93	-2	88	20	-1	0	.	.	.
Oc1ccc(Cl)cc1C=NCCc1ccccc1	100	0	129*	-7	-1	0	101	-2	96
COc1cccc(/C=C/C(=O)NCCc2ccc(OC)c(OC)c2)c1	108	11	103	6	-8	-2	.	.	.
O=C(Cn1nnc(-c2ccc(Cl)cc2)n1)NCc1ccco1	106	11	106	15	-21	2	.	.	.
O=C(C[n+]1ccc(Cc2ccccc2)cc1)Nc1ccccc1	125	64*	86	-3	8	2	111	3	98
CCN1C(=O)/C(=C/N(C)c2ccccc2)OC1=S	96	0	97	20	-10	9	.	.	.
COc1ccccc1N(C)S(=O)(=O)c1ccc(C(=O)OCC(=O)Nc2ccccc2F)cc1	45*[inhibitor]	-16	46*[inhibitor]	3	-3	0	94	0	99
O=C(O)c1ccc2nc(CO)[nH]c2c1	2.0*[inhibitor]	-16	2.0*[inhibitor]	11	-3	2	107	0	102
COc1ccc(C(C)C)cc1S(=O)(=O)N1CCN(C)CC1	133	10	133*	1	0	1	112	3	107
